Measurements published in ChEMBL document CHEMBL1177857, “Functionalized aurones as inducers of NAD(P)H:quinone oxidoreductase 1 that activate AhR/XRE and Nrf2/ARE signaling pathways: synthesis, evaluation and SAR” (Eur J Med Chem, 2010).
Calls of active or inactive are those of the source. The calls are words filed in the database; no cut-off is given here. Peptide text beside a SMILES is read from it. * marks the point of attachment. Cbz = O=C(OCc1ccccc1)*

Key:
Hepa-1c1c7 [1] = assay: Induction of human NQO1 gene expression in mouse Hepa-1c1c7 cells co-transfected with pGL3-ARE at 10 to 25 uM after 24 hrs by luciferase reporter gene assay; type: functional, cell-based
In short: (§1)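 Hepa1c1c7 cells at about 50% confluency co-transfected with pGL3-ARE firefly luciferase (human NQO1 ARE) and pRL-CMV Renilla as transfection control. After 24 h, cells exposed to compound (10 or 25 µM). Dual luciferase read-out expressed as fold over control; mean ± SD of 3 independent transfections, t-test.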

[2] = biological target: T1, Aryl hydrocarbon receptor (Mus musculus, UniProt P30561); assay: (§2) Induction of Ah receptor in mouse Hepa-1c1c7 cells assessed as induction of CYP1A1 activity at 1 uM after 48 hrs by EROD assay relative to control; type: cell-based; conditions: hepa-1c1c7, 48 h, 1 µM
T1 sequence (P30561 whole entry): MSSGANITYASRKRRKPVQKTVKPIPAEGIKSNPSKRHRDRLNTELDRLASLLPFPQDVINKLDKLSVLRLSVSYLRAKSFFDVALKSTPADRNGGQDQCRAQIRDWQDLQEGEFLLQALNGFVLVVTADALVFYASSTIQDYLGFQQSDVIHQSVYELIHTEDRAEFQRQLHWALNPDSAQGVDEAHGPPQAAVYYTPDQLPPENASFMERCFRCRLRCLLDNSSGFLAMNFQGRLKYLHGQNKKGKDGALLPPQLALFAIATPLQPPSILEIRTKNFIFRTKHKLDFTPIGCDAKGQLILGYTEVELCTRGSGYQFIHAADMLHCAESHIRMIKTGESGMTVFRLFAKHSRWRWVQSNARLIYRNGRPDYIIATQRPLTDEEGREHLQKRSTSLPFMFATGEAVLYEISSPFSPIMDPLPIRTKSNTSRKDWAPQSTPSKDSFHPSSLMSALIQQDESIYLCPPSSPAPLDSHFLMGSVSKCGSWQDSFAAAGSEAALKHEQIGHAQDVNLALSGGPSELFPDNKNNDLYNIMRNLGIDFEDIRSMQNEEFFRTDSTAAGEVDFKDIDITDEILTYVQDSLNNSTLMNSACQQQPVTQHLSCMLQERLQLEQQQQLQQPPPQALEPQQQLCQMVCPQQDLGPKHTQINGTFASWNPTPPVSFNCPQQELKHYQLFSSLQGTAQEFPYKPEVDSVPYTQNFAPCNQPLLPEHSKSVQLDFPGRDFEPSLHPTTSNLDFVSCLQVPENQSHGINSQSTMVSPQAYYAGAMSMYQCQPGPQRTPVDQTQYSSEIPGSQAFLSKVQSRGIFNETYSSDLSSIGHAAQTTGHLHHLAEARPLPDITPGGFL
In short: (§3)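 Hepa1c1c7 cells at 10⁴/well grown 24 h, then given compound at one fixed concentration for 48 h. After a PBS wash, cells incubated 40 min at 37 °C with 5 µM 7-ethoxyresorufin plus 2 mM salicylamide. Resorufin fluorescence read at ex 530/em 590 nm. Fold induction = (F cells+compound − F blank)/(F control − F blank); mean ± SD, n = 3.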

Hepa-1c1c7 [3] = assay: Increase of Nrf2 protein level in mouse Hepa-1c1c7 cells at 10 uM for 6 hrs Western blotting relative to control; type: functional, cell-based
In short: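 Hepa1c1c7 cells exposed to compound at 10 µM for 6 h, with MG132 (25 µM) as reference. Lysates made in digitonin/EDTA with protease inhibitors; 50 µg protein run on 15% SDS-PAGE, blotted to nitrocellulose and probed for Nrf2 with β-actin loading control. Bands quantified by densitometry against untreated control, 3 experiments, independent t-test.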

[4] = biological target: NAD(P)H dehydrogenase [quinone] 1 (Homo sapiens) (UniProt P15559); assay: Induction of […] NQO1 activity in mutant mouse BPrc1 cells assessed as concentration require for 2 fold induction after 48 hrs; type: cell-based
Chain of NAD(P)H dehydrogenase [quinone] 1 (Homo sapiens) (P15559 whole entry): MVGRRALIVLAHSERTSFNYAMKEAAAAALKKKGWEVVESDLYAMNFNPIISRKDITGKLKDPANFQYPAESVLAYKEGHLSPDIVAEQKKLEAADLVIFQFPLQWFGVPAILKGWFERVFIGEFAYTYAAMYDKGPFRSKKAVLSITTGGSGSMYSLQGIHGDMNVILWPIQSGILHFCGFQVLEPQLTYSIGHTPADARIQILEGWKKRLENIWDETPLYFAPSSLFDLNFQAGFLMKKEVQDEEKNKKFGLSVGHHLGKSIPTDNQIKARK
In short: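 Mutant Hepa1c1c7 line (Bp^rc1, defective Ah-receptor pathway) seeded at 10⁴ cells/well for 24 h, then exposed to compound for 48 h; final DMSO ≤0.5%. Cells lysed with 0.8% digitonin/2 mM EDTA. NQO1 read by menadione-driven MTT reduction (NADP, glucose-6-phosphate regenerating system, FAD, pH 7.4), stopped after 5 min with dicoumarol, A590. Activity taken relative to blank and control wells; CD = concentration doubling basal activity; mean ± SD of 3 determinations.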

Hepa-1c1c7 [5] = assay: Increase of Nrf2 protein level in mouse Hepa-1c1c7 cells at 10 uM for 6 hrs Western blotting relative to control
CYP1A1 [6] = biological target: T2, CYP1A1 (Mus musculus, UniProt P30561); assay: Induction of Ah receptor in mouse Hepa-1c1c7 cells assessed as induction of CYP1A1 activity at 10 uM after 48 hrs by EROD assay relative to control; type: cell-based; conditions: probe ethoxyresorufin (EROD), read-out: FC; in short: as §3
T2 sequence (P30561 whole entry): T1 sequence (P30561 whole entry)

[7] = Cytotoxicity against mouse Hepa-1c1c7 cells assessed as cell survival at 5 uM after 48 hrs by MTT assay; type: cell-based; conditions: read-out: Activity
In short: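 MTT (0.5 mg/ml) added for 3 h at 37 °C, formazan dissolved in DMSO and read at 590 nm. Survival (%) = (A treated − A blank)/(A untreated − A blank) × 100.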

[8] = Transcriptional activation of Nrf2/ARE signaling pathway in mouse Hepa-1c1c7 cells assessed as increase in cellular GSH level at 10 uM after 24 hrs by Ellman's method; type: functional, cell-based
In short: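 Hepa1c1c7 cells at 10⁶/plate grown 24 h, then given compound at 10 µM final for 24 h. Pellets extracted with 3% sulfosalicylic acid. Total GSH measured by DTNB recycling (0.6 mM DTNB, 0.2 mM NADPH, GSH reductase) as ΔA412 over 5 min against a GSH standard curve. Values normalized to Bradford protein from a parallel plate; mean ± SEM, n = 3.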

[9] = Induction of NQO1 activity in mouse Hepa-1c1c7 cells at 5 uM after 48 hrs relative to control
Hepa-1c1c7 [10] = assay: Induction of human NQO1 gene expression in mouse Hepa-1c1c7 cells co-transfected with pGL3-ARE at 25 uM after 24 hrs by luciferase reporter gene assay; type: functional, cell-based; in short: as §1
[11] = Upregulation of TrxR protein expression in mouse Hepa-1c1c7 cells at 10 uM after 24 hrs by Western blotting relative to control; type: functional, cell-based
In short: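 Hepa1c1c7 cells exposed to compound at 10 µM for 24 h. Digitonin/EDTA lysates (50 µg protein) separated on 15% SDS-PAGE, blotted to nitrocellulose and probed with anti-TrxR antibody. Band intensity compared with untreated control; representative of 3 experiments.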

CYP1A1 [12] = biological target: T2, CYP1A1; assay: as §2; type: cell-based; conditions: Hepa-1c1c7 cells, probe ethoxyresorufin (EROD), read-out: FC; in short: as §3
[13] = Induction of NQO1 activity in mouse Hepa-1c1c7 cells at 1 uM after 48 hrs relative to control

Row | SMILES | Activity (Hepa-1c1c7 [1]) | Activity (Hepa-1c1c7 [3]) | fold induction at 48 h, 10 µM (CYP1A1 [6]) | viability at 48 h, 5 µM [7] [%] | Activity [8] | fold change (FC) [9] | further results
1 | C[S+]([O-])CCCCN=C=S (configuration not stated) [SULFORAPHANE] | inactive | Active |  |  |  |  | Activity [2]: 0.92; Activity [4]: inactive
2 | CC(C)C[C@@H](C=O)NC(=O)[C@H](CC(C)C)NC(=O)[C@H](CC(C)C)NC(=O)OCc1ccccc1 (Cbz-Leu-Leu-Leu-aldehyde) |  |  |  |  |  |  | Activity (Hepa-1c1c7 [5]): Active
3 | O=C1/C(=C/c2ccccc2O)Oc2cc(O)cc(O)c21 | Active | Active | 1.1 | 102 | Active | 2.92 | Activity (Hepa-1c1c7 [10]): Active
4 | COc1cc(OC)c2c(c1)O/C(=C\c1ccccc1)C2=O | Active | Active | 2.04 | 93 | Active | 7.7 | Activity [11]: Active
5 | COc1cc(OC)c2c(c1)O/C(=C\c1ccccc1OC)C2=O |  |  |  | 82 |  |  | fold induction at 48 h, 1 µM (CYP1A1 [12]): 1.56; fold change (FC) [13]: 2.21
